This is an account of results in PubChem BioAssay AID977615 (Broad Institute, 2014).

Values joined by “and” are separate entries in the source; they are usually repeats but may differ in a detail not shown here. Identical values can stand only once. Active and inactive are the calls of the source.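 The calls were made as follows: active = cell killing with fitted AC50 at or below twice the top valid dose for that sample; inconclusive = flat curve losing 30 to 70% signal, or bad fit; inactive = the rest.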

Experiment [1] is described as follows: viability loss in human kidney cells – cell-based, CellTiter-Glo luminescence, dry powder, set 17, cytotoxicity control, dose response (AID 977615). As to conditions: HEK293T viability, CellTiter-Glo ATP luminescence, 72 h; at 26 µM (top of the series). The method, boiled down: (§1)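 Assay system: HEK293T cells. Buffer or medium: DMEM plus 10% FBS. Compound dosing: multi-concentration compound series. Schedule: 24 h attachment, 72 h compound exposure, 37 °C, 5% CO2. Signal: CellTiter-Glo ATP luminescence.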

Experiment [2] deals with HEK293T viability, CellTiter-Glo ATP luminescence, 72 h. The description is as above. The method, boiled down:
as §1

For `C[C@@H](O)C#Cc1ccc2c(c1)O[C@@H](CN(C)S(=O)(=O)c1ccc(-c3ccccc3)cc1)[C@@H](C)CN([C@@H](C)CO)S2(=O)=O`, the activity change, negative = cytotoxic in experiment [1] is -12.1% (inactive). Consider `C[C@H](O)C#Cc1ccc2c(c1)O[C@@H](CN(C)Cc1ccc(-c3ccccc3)cc1)[C@@H](C)CN([C@@H](C)CO)S2(=O)=O`, for which the AC50 in experiment [2] is 22000 nM. On to `C[C@@H]1CN([C@H](C)CO)S(=O)(=O)c2ccc(C#C[C@@H](C)O)cc2O[C@H]1CN(C)Cc1ccc(-c2ccccc2)cc1`, for which the activity change, negative = cytotoxic in experiment [1] was -10.1% (inactive). On the same count and under the same terms, next, `C[C@H](O)C#Cc1ccc2c(c1)O[C@H](CN(C)Cc1ccc(-c3ccccc3)cc1)[C@H](C)CN([C@@H](C)CO)S2(=O)=O`: -11.3% (inactive). Turning to `C[C@@H](O)C#Cc1ccc2c(c1)O[C@@H](CN(C)Cc1ccc(-c3cccc(Cl)c3)cc1)[C@@H](C)CN([C@@H](C)CO)S2(=O)=O`, the AC50 in experiment [2] was 2080 nM. Same read-out and setting: next, `C[C@H]1CN([C@@H](C)CO)S(=O)(=O)c2ccc(C#CC(C)(C)O)cc2O[C@H]1CN(C)Cc1ccc(-c2ccccc2)cc1`: 18000 nM. As to `C[C@@H]1CN([C@@H](C)CO)S(=O)(=O)c2ccc(C#C[C@@H](C)O)cc2O[C@@H]1CN(C)Cc1ccc(-c2ccccc2)cc1`, the activity change, negative = cytotoxic in experiment [1] was -8.45% (inactive). Regarding `Cc1ccc(-c2ccc(CN(C)C[C@@H]3Oc4cc(C#C[C@@H](C)O)ccc4S(=O)(=O)N([C@@H](C)CO)C[C@@H]3C)cc2)cc1`, the AC50 in experiment [2] is 1540 nM. For `C[C@@H](O)C#Cc1ccc2c(c1)O[C@@H](CN(C)Cc1ccc(-c3ccccc3Cl)cc1)[C@@H](C)CN([C@@H](C)CO)S2(=O)=O`, the AC50 in experiment [2] was 364 nM.

Turning to `CNC[C@@H]1Oc2cc(Br)ccc2S(=O)(=O)N([C@@H](C)CO)C[C@@H]1C`, the activity change, negative = cytotoxic in experiment [1] was -16.1% (inactive). With `COc1ccc(-c2ccc3c(c2)O[C@@H](CN(C)Cc2ccc(-c4ccccc4)cc2)[C@@H](C)CN([C@@H](C)CO)S3(=O)=O)cc1`, the AC50 in experiment [2] was > 52000 nM (inactive).

With `C[C@H](O)C#Cc1ccc2c(c1)O[C@@H](CN(C)Cc1ccc(-c3ccccc3)cc1)[C@H](C)CN([C@H](C)CO)S2(=O)=O`, the AC50 in experiment [2] was 26100 nM. Regarding `C[C@H]1CN([C@@H](C)CO)S(=O)(=O)c2ccc(Br)cc2O[C@H]1CN(C)Cc1ccc(-c2ccccc2)cc1`, the activity change, negative = cytotoxic in experiment [1] was -0.919% (inactive). Turning to `C[C@H](CO)N1C[C@H](C)[C@H](CN(C)Cc2ccc(-c3ccccc3)cc2)Oc2cc(C#C[C@@H](C)O)ccc2S1(=O)=O`, in experiment [2], the AC50 is 21700 nM. Turning to `COc1ccccc1-c1ccc(CN(C)C[C@@H]2Oc3cc(C#C[C@@H](C)O)ccc3S(=O)(=O)N([C@@H](C)CO)C[C@@H]2C)cc1`, the AC50 in experiment [2] is 1350 nM. `C[C@@H](O)C#Cc1ccc2c(c1)O[C@H](CN(C)Cc1ccc(-c3ccccc3)cc1)[C@@H](C)CN([C@@H](C)CO)S2(=O)=O`: the AC50 in experiment [2] was 25900 nM.

In the case of `Cc1cccc(-c2ccc(CN(C)C[C@@H]3Oc4cc(C#C[C@@H](C)O)ccc4S(=O)(=O)N([C@@H](C)CO)C[C@@H]3C)cc2)c1`, the AC50 in experiment [2] was 1530 nM. On the same count and under the same terms, next, `COc1ccc(-c2ccc(CN(C)C[C@@H]3Oc4cc(C#C[C@@H](C)O)ccc4S(=O)(=O)N([C@@H](C)CO)C[C@@H]3C)cc2)cc1`: 1580 nM.

Regarding `C[C@H](O)C#Cc1ccc2c(c1)O[C@H](CN(C)Cc1ccc(-c3ccccc3)cc1)[C@@H](C)CN([C@@H](C)CO)S2(=O)=O`, the AC50 in experiment [2] was 7120 nM. For the compound `Cc1ccccc1-c1ccc(CN(C)C[C@@H]2Oc3cc(C#C[C@@H](C)O)ccc3S(=O)(=O)N([C@@H](C)CO)C[C@@H]2C)cc1`, the AC50 in experiment [2] is 1890 nM. On the same count and under the same terms, with `C[C@@H](O)C#Cc1ccc2c(c1)O[C@@H](CN(C)Cc1ccc(-c3ccc(Cl)cc3)cc1)[C@@H](C)CN([C@@H](C)CO)S2(=O)=O` the figure was 1260 nM; with `COc1cccc(-c2ccc(CN(C)C[C@@H]3Oc4cc(C#C[C@@H](C)O)ccc4S(=O)(=O)N([C@@H](C)CO)C[C@@H]3C)cc2)c1`, 884 nM.

Take `CO[C@H]1CN(C)C(=O)c2ccc(NC(=O)c3ccc(F)cc3)cc2OC[C@H](C)N(C(=O)c2ccc(F)cc2)C[C@@H]1C`: in experiment [1], the activity change, negative = cytotoxic was 1.97% (inactive). As to `C[C@@H](O)C#Cc1ccc2c(c1)O[C@@H](CN(C)Cc1cccnc1)[C@@H](C)CN([C@@H](C)CO)S2(=O)=O`, the activity change, negative = cytotoxic in experiment [1] is 2.11% (inactive). For the compound `C[C@@H](O)C#Cc1ccc2c(c1)O[C@@H](CN(C)Cc1ccc(-c3ccccc3)cc1)[C@@H](C)CN([C@@H](C)CO)S2(=O)=O`, the AC50 in experiment [2] is 3610 nM and 2940 nM. For the compound `C[C@@H](O)C#Cc1ccc2c(c1)O[C@@H](CN(C)Cc1ccncc1)[C@@H](C)CN([C@@H](C)CO)S2(=O)=O`, in experiment [1], the activity change, negative = cytotoxic is -12% (inactive). The same measure, in the same setting: with `C[C@@H]1CN([C@H](C)CO)S(=O)(=O)c2ccc(C#C[C@@H](C)O)cc2O[C@@H]1CN(C)Cc1ccc(-c2ccccc2)cc1` the figure was 2.1% (inactive).

The term AC50 denotes the concentration giving half of the maximal activity seen.
